Experimental data as given in ChEMBL document CHEMBL4052823, “Extra Sugar on Vancomycin: New Analogues for Combating Multidrug-Resistant Staphylococcus aureus and Vancomycin-Resistant Enterococci” (J Med Chem, 2018).
Values after ≈ are worked out from the molar mass of the structure shown. Active and inactive are the calls of the source. The calls are words filed in the database; no cut-off is given here.

Key:
[1] = system: Enterococcus faecium; test: Antibacterial activity against glycopeptide-resistant Enterococcus faecium Efm-HS-0847 vanM after 24 hrs by broth microdilution method; type: functional; details: Efm-HS-0847, 24 h
In short: (§1)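 Broth microdilution in cation-adjusted Mueller-Hinton II broth. DMSO stocks were diluted in broth and twofold serially from 128 to 0.0625 μg/mL or lower. Each well was inoculated with ~10^5 CFU of exponential-phase bacteria and incubated at 37 °C for 24 h. MIC was the lowest concentration giving complete growth inhibition, read per CLSI. Growth controls contained broth plus DMSO.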

[2] = system: Enterococcus faecium; test: Antibacterial activity against glycopeptide-resistant Enterococcus faecium Efm-HS-0649 vanA after 24 hrs by broth microdilution method; type: functional; details: Efm-HS-0649, 24 h; in short: as §1
[3] = system: Enterococcus faecium; test: Antibacterial activity against glycopeptide-resistant Enterococcus faecium Efm-HS-06188 vanA after 24 hrs by broth microdilution method; type: functional; details: Efm-HS-06188, 24 h; in short: as §1
[4] = system: Staphylococcus aureus; test: Antibacterial activity against vancomycin/methicillin-susceptible Staphylococcus aureus Newman […] after 24 hrs by broth microdilution method; type: functional
In short: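 Broth microdilution in cation-adjusted Mueller-Hinton II broth. […] Each well received ~10^5 CFU of exponential-phase bacteria and was incubated at 37 °C for 24 h. MIC was taken as the lowest concentration giving complete growth inhibition, interpreted per CLSI.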

[5] = system: Enterococcus faecium; test: Antibacterial activity against glycopeptide-resistant Enterococcus faecium Efm-HS-vb01 vanB after 24 hrs by broth microdilution method; type: functional; details: Efm-HS-vb01, 24 h; in short: as §1
[6] = system: Staphylococcus aureus; test: Antibacterial activity against healthcare-associated methicillin-resistant/vancomycin-intermediate Staphylococcus aureus Mu50 after 24 hrs by broth microdilution method; type: functional; details: Mu50, 24 h; in short: as §1
[7] = system: Staphylococcus aureus; test: Potency index, ratio of telavancin MIC90 to test compound MIC90 for vancomycin/methicillin-susceptible Staphylococcus aureus Newman […]; type: functional
[8] = system: Enterococcus faecium; test: Antibacterial activity against glycopeptide-resistant Enterococcus faecium Efm-HS-08257 vanM after 24 hrs by broth microdilution method; type: functional; details: Efm-HS-08257, 24 h; in short: as §1
[9] = system: Staphylococcus aureus; test: Antibacterial activity against methicillin-resistant Staphylococcus aureus USA300 LAC infected in BALB/c mouse assessed as mouse survival rate at 7 mg/kg, ip administered as single dose measured after 10 days relative to control; type: functional; details: for survival at 7 mg/kg: 240 h
In short: (§2)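 Female BALB/c mice, 6−8 weeks old, were anesthetized with pentobarbital and infected retro-orbitally with ~2.35 × 10^8 CFU of exponential-phase USA300 LAC, 15 per group. A single 7 mg/kg ip dose was given 1 h after infection. Deaths were recorded daily to build survival curves.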

[10] = system: HK-2; test: Cytotoxicity against human HK2 cells assessed as decrease in cell viability at 10 to 100 uM after 72 hrs by CCK8 assay; type: cell-based; details: hk-2, 72 h
In short: (§3)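 HK-2 and HL-7702 cells were seeded at ~5000 cells/well, incubated overnight, then exposed to compound at final 10, 50 and 100 μM for 72 h. CCK-8 was added for 1.5 h at 37 °C and OD450 read. Viability was OD treated / OD untreated × 100, with triplicates.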

[11] = system: Staphylococcus aureus; test: Antibacterial activity against healthcare-associated methicillin-resistant/vancomycin-intermediate Staphylococcus aureus Mu50 infected in BALB/c mouse assessed as decrease in liver CFU levels at 7 mg/kg, ip administered twice in 24 hrs interval measured after 5 days; type: functional, organism-based
In short: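 Female BALB/c mice, 6−8 weeks old, were anesthetized with pentobarbital and infected retro-orbitally with ~3.8 × 10^8 CFU of exponential-phase Mu50, 12 per group. Treatment started 1 h post-infection: 7 mg/kg ip in sterile water, two doses 24 h apart. At day 5 mice were euthanized and liver homogenates plated on TSA for CFU counts. Groups were compared by two-tailed Mann−Whitney test.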

[12] = Clearance in CD1 mouse at 5 mg/kg, iv; type: ADME, organism-based; details: in vivo
In short: (§4)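 Fasted male CD-1 mice (18−22 g), 5 mg/kg single dose into the tail vein, 6 per group. Blood sampled at 0.25, 0.75, 2, 4, 8 and 24 h and analysed by UPLC-MS/MS. T1/2, AUClast, AUCINF_obs, CL_obs, MRTINF_obs and VSS_obs were calculated for each animal from its time−concentration curve.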

[13] = system: L02; test: Cytotoxicity against human HL7702 cells assessed as decrease in cell viability at 10 to 100 uM after 72 hrs by CCK8 assay; type: cell-based; details: l02, 72 h; in short: as §3
[14] = system: Blood; test: Drug uptake in CD1 mouse blood at 5 mg/kg, iv; type: ADME, organism-based; details: in vivo; in short: as §4
[15] = Half life in CD1 mouse at 5 mg/kg, iv; type: ADME, organism-based; details: in vivo; in short: as §4
[16] = AUClast in CD1 mouse at 5 mg/kg, iv; type: ADME, organism-based; set-up: dose 5 mg/kg, route intravenous, time 0 - last; details: in vivo; in short: as §4
[17] = AUC (infinity) in CD1 mouse at 5 mg/kg, iv; type: ADME, organism-based; set-up: dose 5 mg/kg, route intravenous, time infinity; details: in vivo; in short: as §4
[18] = Volume of distribution at steady state in CD1 mouse at 5 mg/kg, iv; type: ADME, organism-based; details: in vivo, read-out: Vdss
In short: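 Fasted male CD-1 mice (18−22 g), 5 mg/kg single dose into the tail vein, 6 per group. T1/2, AUClast, AUCINF_obs, CL_obs, MRTINF_obs and VSS_obs were calculated for each animal from its time−concentration curve.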

[19] = MRT (infinity) in CD1 mouse at 5 mg/kg, iv; type: ADME, organism-based; details: in vivo; in short: as §4
[20] = system: Staphylococcus aureus; test: Antibacterial activity against methicillin-resistant Staphylococcus aureus USA300 LAC infected in BALB/c mouse assessed as increase in mouse survival rate at 7 mg/kg, ip administered as single dose after 10 days relative to control; type: functional, organism-based; in short: as §2

SMILES	MIC [1] [µg/mL]	MIC [2] [µg/mL]	MIC [3] [µg/mL]	MIC90 [4] [µg/mL]	MIC [5] [µg/mL]	MIC90 [6] [µg/mL]	Ratio [7]	MIC [8] [µg/mL]	Activity [10]	Activity [11]	clearance [12] [mL/min/kg]	Activity [13]	Drug uptake [14] [µg/mL]	half-life [15] [h]	AUC(0-t) [16] [ng·h/mL]	AUC(0-inf) [17] [ng·h/mL]	Vd [18] [L/kg]	MRT inf [19] [h]	also measured
CCCCCCCCCCN[C@@]1(C)C[C@H](O[C@H]2[C@H](Oc3c4cc5cc3Oc3ccc(cc3Cl)[C@@H](O)[C@@H](NC(=O)[C@@H](CC(C)C)NC)C(=O)N[C@@H](CC(N)=O)C(=O)N[C@H]5C(=O)N[C@H]3C(=O)N[C@H](C(=O)N[C@H](C(=O)O)c5cc(O)c(CN[C@H]6C(O)O[C@H](CO)[C@H](O)[C@@H]6O)c(O)c5-c5cc3ccc5O)[C@H](O)c3ccc(c(Cl)c3)O4)O[C@H](CO)[C@@H](O)[C@@H]2O)O[C@@H](C)[C@H]1O (stereo not given in full)	32 (≈ 18 µM)	8 (≈ 4.49 µM)	8 (≈ 4.49 µM)	0.03 (≈ 0.0168 µM)	0.5 (≈ 0.281 µM)	0.25 (≈ 0.14 µM)	8 - 16	16 (≈ 8.99 µM)											
CCCCCCCCCCNCCN[C@@]1(C)C[C@H](O[C@H]2[C@H](Oc3c4cc5cc3Oc3ccc(cc3Cl)[C@@H](O)[C@@H](NC(=O)[C@@H](CC(C)C)NC)C(=O)N[C@@H](CC(N)=O)C(=O)N[C@H]5C(=O)N[C@H]3C(=O)N[C@H](C(=O)N[C@H](C(=O)O)c5cc(O)c(CNCP(=O)(O)O)c(O)c5-c5cc3ccc5O)[C@H](O)c3ccc(c(Cl)c3)O4)O[C@H](CO)[C@@H](O)[C@@H]2O)O[C@@H](C)[C@H]1O [TELAVANCIN]	4 (≈ 2.28 µM)	4 (≈ 2.28 µM)	8 (≈ 4.56 µM)	0.25 (≈ 0.142 µM)	1 (≈ 0.57 µM)	1 (≈ 0.57 µM)		0.12 (≈ 0.0684 µM)	Non-Toxic	Active	5.1	Toxic							Activity [9]: Active
CN[C@H](CC(C)C)C(=O)N[C@H]1C(=O)N[C@@H](CC(N)=O)C(=O)N[C@H]2C(=O)N[C@H]3C(=O)N[C@H](C(=O)N[C@H](C(=O)O)c4cc(O)c(CN[C@H]5C(O)O[C@H](CO)[C@H](O)[C@@H]5O)c(O)c4-c4cc3ccc4O)[C@H](O)c3ccc(c(Cl)c3)Oc3cc2cc(c3O[C@@H]2O[C@H](CO)[C@@H](O)[C@H](O)[C@H]2O[C@H]2C[C@](C)(NCc3ccc(-c4ccc(Cl)cc4)cc3)[C@H](O)[C@H](C)O2)Oc2ccc(cc2Cl)[C@H]1O (stereo not given in full)	8 (≈ 4.35 µM)	2 (≈ 1.09 µM)	2 (≈ 1.09 µM)	0.03 (≈ 0.0163 µM)	0.25 (≈ 0.136 µM)	0.12 (≈ 0.0652 µM)	8 - 16	4 (≈ 2.17 µM)		Active	7		> 1	3.81	12100	12200	1.75	4.18	survival at 7 mg/kg [9]: 93.3%
CN[C@H](CC(C)C)C(=O)N[C@H]1C(=O)N[C@@H](CC(N)=O)C(=O)N[C@H]2C(=O)N[C@H]3C(=O)N[C@H](C(=O)N[C@H](C(=O)O)c4cc(O)cc(O)c4-c4cc3ccc4O)[C@H](O)c3ccc(c(Cl)c3)Oc3cc2cc(c3O[C@@H]2O[C@H](CO)[C@@H](O)[C@H](O)[C@H]2O[C@H]2C[C@](C)(N)[C@H](O)[C@H](C)O2)Oc2ccc(cc2Cl)[C@H]1O [VANCOMYCIN]	> 128	> 128	> 128	2 (≈ 1.38 µM)	64 (≈ 44.2 µM)	8 (≈ 5.52 µM)		> 128	Toxic	inactive	68.7	Toxic					3.08		survival at 7 mg/kg [9]: 6.67%
CN[C@H](CC(C)C)C(=O)N[C@H]1C(=O)N[C@@H](CC(N)=O)C(=O)N[C@H]2C(=O)N[C@H]3C(=O)N[C@H](C(=O)N[C@H](C(=O)O)c4cc(O)c(CNCCO[C@@H]5O[C@H](CO)[C@H](O)[C@H](O)[C@H]5O)c(O)c4-c4cc3ccc4O)[C@H](O)c3ccc(c(Cl)c3)Oc3cc2cc(c3O[C@@H]2O[C@H](CO)[C@@H](O)[C@H](O)[C@H]2O[C@H]2C[C@](C)(NCc3ccc(-c4ccc(Cl)cc4)cc3)[C@H](O)[C@H](C)O2)Oc2ccc(cc2Cl)[C@H]1O	16 (≈ 8.49 µM)	4 (≈ 2.12 µM)	2 (≈ 1.06 µM)	0.06 (≈ 0.0318 µM)	0.12 (≈ 0.0637 µM)	0.25 (≈ 0.133 µM)		4 (≈ 2.12 µM)	Non-Toxic			Non-Toxic							
CN[C@H](CC(C)C)C(=O)N[C@H]1C(=O)N[C@@H](CC(N)=O)C(=O)N[C@H]2C(=O)N[C@H]3C(=O)N[C@H](C(=O)N[C@H](C(=O)O)c4cc(O)cc(O)c4-c4cc3ccc4O)[C@H](O)c3ccc(c(Cl)c3)Oc3cc2cc(c3O[C@@H]2O[C@H](CO)[C@@H](O)[C@H](O)[C@H]2O[C@H]2C[C@](C)(NCc3ccc(-c4ccc(C(F)(F)F)cc4)cc3)[C@H](O)[C@H](C)O2)Oc2ccc(cc2Cl)[C@H]1O											1.24		> 1	6.04	64200	67500	0.509	6.83	
CN[C@H](CC(C)C)C(=O)N[C@H]1C(=O)N[C@@H](CC(N)=O)C(=O)N[C@H]2C(=O)N[C@H]3C(=O)N[C@H](C(=O)N[C@H](C(=O)O)c4cc(O)c(CNCCCNC(=O)[C@H](O)[C@@H](O)[C@H](O)[C@H](O)CO)c(O)c4-c4cc3ccc4O)[C@H](O)c3ccc(c(Cl)c3)Oc3cc2cc(c3O[C@@H]2O[C@H](CO)[C@@H](O)[C@H](O)[C@H]2O[C@H]2C[C@](C)(NCc3ccc(-c4ccc(C(F)(F)F)cc4)cc3)[C@H](O)[C@H](C)O2)Oc2ccc(cc2Cl)[C@H]1O	8 (≈ 4.11 µM)	2 (≈ 1.03 µM)	1 (≈ 0.513 µM)	0.06 (≈ 0.0308 µM)	0.5 (≈ 0.257 µM)	0.25 (≈ 0.128 µM)	8 - 16	4 (≈ 2.05 µM)			6.4		> 1	3.72	10700	13400	1.83	4.79	Activity [20]: Active
CN[C@H](CC(C)C)C(=O)N[C@H]1C(=O)N[C@@H](CC(N)=O)C(=O)N[C@H]2C(=O)N[C@H]3C(=O)N[C@H](C(=O)N[C@H](C(=O)O)c4cc(O)c(CNCCO)c(O)c4-c4cc3ccc4O)[C@H](O)c3ccc(c(Cl)c3)Oc3cc2cc(c3O[C@@H]2O[C@H](CO)[C@@H](O)[C@H](O)[C@H]2O[C@H]2C[C@](C)(NCc3ccc(-c4ccc(C(F)(F)F)cc4)cc3)[C@H](O)[C@H](C)O2)Oc2ccc(cc2Cl)[C@H]1O	4 (≈ 2.28 µM)	1 (≈ 0.569 µM)	1 (≈ 0.569 µM)	0.015 (≈ 0.00854 µM)	≤ 0.06	0.12 (≈ 0.0683 µM)		2 (≈ 1.14 µM)											Activity [20]: Active
